In ChEMBL document CHEMBL1132569:

Experiments:
[1] = target: T1, Muscarinic acetylcholine receptor M4 (Homo sapiens) (UniProt P08173); assay: Binding affinity at the NMS liganded human muscarinic acetylcholine receptor M4 was estimated as log affinity (log1/M)
T1 sequence (whole entry): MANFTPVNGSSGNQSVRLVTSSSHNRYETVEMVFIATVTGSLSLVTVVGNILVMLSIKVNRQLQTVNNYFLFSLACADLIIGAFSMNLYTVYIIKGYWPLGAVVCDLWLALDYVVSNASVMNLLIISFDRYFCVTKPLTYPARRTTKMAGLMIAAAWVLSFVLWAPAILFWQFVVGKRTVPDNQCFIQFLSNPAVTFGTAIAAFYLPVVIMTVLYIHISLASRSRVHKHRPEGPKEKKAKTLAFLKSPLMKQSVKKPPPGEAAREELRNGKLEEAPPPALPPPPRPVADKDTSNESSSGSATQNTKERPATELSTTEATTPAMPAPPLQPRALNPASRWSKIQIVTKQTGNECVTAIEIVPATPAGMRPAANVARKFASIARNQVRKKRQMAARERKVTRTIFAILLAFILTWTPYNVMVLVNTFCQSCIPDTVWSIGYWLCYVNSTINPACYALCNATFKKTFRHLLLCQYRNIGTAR
How it was run: (§1)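 Equilibrium runs were ≥2 h with 2 × 10⁻⁴ M GTP and 0.1–0.7 nM ³H-NMS. Nonspecific binding was defined with 10⁻⁶ M QNB, and bound ligand was filtered and counted. Log affinities came from semiquantitative plus off-rate, quantitative equilibrium, or nonequilibrium assays, fitted by nonlinear least squares to the allosteric ternary complex model.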

[2] = target: T1, Muscarinic acetylcholine receptor M4 (Homo sapiens); assay: Binding affinity at the unliganded human muscarinic acetylcholine receptor M4 was estimated as log affinity (log1/M); how it was run: as §1
[3] = target: T1, Muscarinic acetylcholine receptor M4 (Homo sapiens); assay: Cooperativity with NMS at human muscarinic acetylcholine receptor M4
How it was run: (§2)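 Equilibrium ³H-NMS binding in CHO membranes expressing human m1–m5 receptors was measured with and without ACh, alone and with three agent concentrations. Data were converted to affinity ratios, meaning apparent primary-ligand affinity with agent divided by affinity without it.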

[4] = target: T1, Muscarinic acetylcholine receptor M4 (Homo sapiens); assay: Cooperativity with acetylcholine at human muscarinic acetylcholine receptor M4; how it was run: as §2
[5] = target: Muscarinic acetylcholine receptor M3 (Homo sapiens) (UniProt P20309); assay: Cooperativity with NMS at human muscarinic acetylcholine receptor M3; how it was run: as §2
[6] = target: Muscarinic acetylcholine receptor M3 (Homo sapiens) (UniProt P20309); assay: Cooperativity with acetylcholine at human muscarinic acetylcholine receptor M3; how it was run: as §2
[7] = target: Muscarinic acetylcholine receptor M3 (Homo sapiens) (UniProt P20309); assay: Binding affinity at the NMS liganded human muscarinic acetylcholine receptor M3 was estimated as log affinity (log1/M); how it was run: as §1
[8] = target: Muscarinic acetylcholine receptor M3 (Homo sapiens) (UniProt P20309); assay: Binding affinity at the unliganded human muscarinic acetylcholine receptor M3 was estimated as log affinity (log1/M); how it was run: as §1
[9] = target: T2, Muscarinic acetylcholine receptor M2 (Homo sapiens) (UniProt P08172); assay: Binding affinity at the NMS liganded human muscarinic acetylcholine receptor M2 was estimated as log affinity (log1/M); how it was run: as §1
T2 sequence (whole entry): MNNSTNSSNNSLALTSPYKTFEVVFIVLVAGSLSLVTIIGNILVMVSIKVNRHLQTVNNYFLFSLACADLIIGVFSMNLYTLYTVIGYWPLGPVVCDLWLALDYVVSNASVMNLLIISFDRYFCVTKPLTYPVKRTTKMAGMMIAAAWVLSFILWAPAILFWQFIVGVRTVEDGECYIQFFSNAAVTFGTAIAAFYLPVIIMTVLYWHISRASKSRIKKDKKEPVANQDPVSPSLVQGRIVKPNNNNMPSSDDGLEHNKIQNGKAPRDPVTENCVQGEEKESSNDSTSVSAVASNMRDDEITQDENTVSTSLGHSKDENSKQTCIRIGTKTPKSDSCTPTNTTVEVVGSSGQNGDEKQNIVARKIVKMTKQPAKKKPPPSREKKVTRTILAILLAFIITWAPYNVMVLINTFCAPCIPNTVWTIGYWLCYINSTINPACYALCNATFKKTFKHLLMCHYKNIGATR

[10] = target: T2, Muscarinic acetylcholine receptor M2 (Homo sapiens); assay: Binding affinity at the unliganded human muscarinic acetylcholine receptor M2 was estimated as log affinity (log1/M); how it was run: as §1
[11] = target: T2, Muscarinic acetylcholine receptor M2 (Homo sapiens); assay: Cooperativity with NMS at human muscarinic acetylcholine receptor M2; how it was run: as §2
[12] = target: T2, Muscarinic acetylcholine receptor M2 (Homo sapiens); assay: Cooperativity with acetylcholine at human muscarinic acetylcholine receptor M2; how it was run: as §2
[13] = target: T3, Muscarinic acetylcholine receptor M1 (Homo sapiens) (UniProt P11229); assay: Binding affinity at the NMS liganded human muscarinic acetylcholine receptor M1 was estimated as log affinity (log1/M); how it was run: as §1
T3 sequence (whole entry): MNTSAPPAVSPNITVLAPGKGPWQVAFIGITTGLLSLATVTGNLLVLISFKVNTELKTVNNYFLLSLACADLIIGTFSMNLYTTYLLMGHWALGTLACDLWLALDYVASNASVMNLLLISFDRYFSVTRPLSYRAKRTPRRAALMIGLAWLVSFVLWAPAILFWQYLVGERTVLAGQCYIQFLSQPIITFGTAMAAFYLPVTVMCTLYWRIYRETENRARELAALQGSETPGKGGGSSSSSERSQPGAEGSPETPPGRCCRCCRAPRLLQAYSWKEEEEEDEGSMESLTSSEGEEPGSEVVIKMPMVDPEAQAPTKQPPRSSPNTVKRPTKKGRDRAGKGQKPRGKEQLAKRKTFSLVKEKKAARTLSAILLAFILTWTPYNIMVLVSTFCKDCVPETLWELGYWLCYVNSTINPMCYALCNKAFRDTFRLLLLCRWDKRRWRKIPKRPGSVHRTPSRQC

[14] = target: T3, Muscarinic acetylcholine receptor M1 (Homo sapiens); assay: Binding affinity at the unliganded human muscarinic acetylcholine receptor M1 was estimated as log affinity (log1/M); how it was run: as §1
[15] = target: T3, Muscarinic acetylcholine receptor M1 (Homo sapiens); assay: Cooperativity with NMS at human muscarinic acetylcholine receptor M1; how it was run: as §2
[16] = target: T3, Muscarinic acetylcholine receptor M1 (Homo sapiens); assay: Cooperativity with acetylcholine at human muscarinic acetylcholine receptor M1; how it was run: as §2

Chain of Muscarinic acetylcholine receptor M3 (Homo sapiens) (P20309 whole entry, looked up): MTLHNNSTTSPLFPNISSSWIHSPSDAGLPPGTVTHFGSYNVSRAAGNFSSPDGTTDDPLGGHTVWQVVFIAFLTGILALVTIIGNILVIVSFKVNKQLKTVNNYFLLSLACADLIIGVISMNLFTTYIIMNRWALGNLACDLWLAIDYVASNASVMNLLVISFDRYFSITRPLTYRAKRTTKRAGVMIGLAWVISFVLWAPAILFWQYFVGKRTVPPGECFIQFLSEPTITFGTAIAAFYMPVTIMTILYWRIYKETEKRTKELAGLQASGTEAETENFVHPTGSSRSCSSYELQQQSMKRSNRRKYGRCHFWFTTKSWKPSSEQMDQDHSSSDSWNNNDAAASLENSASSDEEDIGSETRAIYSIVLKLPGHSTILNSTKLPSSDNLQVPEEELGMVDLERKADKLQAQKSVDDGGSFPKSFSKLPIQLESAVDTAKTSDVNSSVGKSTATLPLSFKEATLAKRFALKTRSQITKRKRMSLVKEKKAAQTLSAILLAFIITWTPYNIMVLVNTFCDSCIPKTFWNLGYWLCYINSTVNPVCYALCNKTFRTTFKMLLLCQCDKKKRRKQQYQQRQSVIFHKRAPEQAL

## O=C1C[C@@H]2OCC=C3C[N+]4(CCc5ccccc5)CC[C@]56c7ccccc7N1[C@H]5[C@H]2[C@H]3C[C@@H]64 (stereo partly drawn)
[1]
  Affinity: 5.5
[2]
  Affinity: 5.2
[3]
  Cooperativity: 2
[4]
  Cooperativity: < 0.2
[5]
  Cooperativity: 0.8
[6]
  Cooperativity: < 0.2
[7]
  Affinity: 4.6
[8]
  Affinity: 4.8
[9]
  Affinity: 5.7
[10]
  Affinity: 5.3
[11]
  Cooperativity: > 2
[12]
  Cooperativity: < 0.2
[13]
  Affinity: 4.9
[14]
  Affinity: 4.9
[15]
  Cooperativity: 1.19
[16]
  Cooperativity: < 0.2

## O=C1C[C@@H]2OCC=C3C[N+]4(CC5CCCCC5)CC[C@]56c7ccccc7N1[C@H]5[C@H]2[C@H]3C[C@@H]64 (stereo partly drawn)
[1]
  Affinity: 4.8
[2]
  Affinity: 4.5
[3]
  Cooperativity: 2
[4]
  Cooperativity: < 0.2
[5]
  Cooperativity: 2
[6]
  Cooperativity: < 0.2
[7]
  Affinity: 4.1
[8]
  Affinity: 4
[9]
  Affinity: 5.5
[10]
  Affinity: < 4.9
[11]
  Cooperativity: > 2
[12]
  Cooperativity: < 0.2
[13]
  Affinity: 4.8
[14]
  Affinity: < 4.6
[15]
  Cooperativity: 2
[16]
  Cooperativity: < 0.2

## N#CC[N+]12CC[C@@]34c5ccccc5N5C(=O)C[C@@H]6OCC=C(C1)[C@H](C[C@@H]32)[C@@H]6[C@H]54 (stereo partly drawn)
[1]
  Affinity: 4.8
[2]
  Affinity: < 4.4
[3]
  Cooperativity: > 2
[4]
  Cooperativity: 0.8
[5]
  Cooperativity: 2
[6]
  Cooperativity: 0.8
[7]
  Affinity: 4.2
[8]
  Affinity: < 3.9
[9]
  Affinity: 5.1
[10]
  Affinity: 4.5
[11]
  Cooperativity: > 2
[12]
  Cooperativity: < 0.2
[13]
  Affinity: 4.3
[14]
  Affinity: < 4
[15]
  Cooperativity: 2
[16]
  Cooperativity: 0.8

## CC[N+]12CC[C@@]34c5ccccc5N5C(=O)C[C@@H]6OCC=C(C1)[C@H](C[C@@H]32)[C@@H]6[C@H]54 (stereo partly drawn)
[1]
  Affinity: 4.9
[2]
  Affinity: 4.3
[3]
  Cooperativity: > 2
[4]
  Cooperativity: < 0.2
[5]
  Cooperativity: 1.19
[6]
  Cooperativity: 0.8
[7]
  Affinity: 4.2
[8]
  Affinity: 4.2
[9]
  Affinity: 5.2
[10]
  Affinity: 4.7
[11]
  Cooperativity: > 2
[12]
  Cooperativity: < 0.2
[13]
  Affinity: 4.6
[14]
  Affinity: < 4.5
[15]
  Cooperativity: 2
[16]
  Cooperativity: 0.8

## C=CC[N+]12CC[C@@]34c5ccccc5N5/C=C6/[C@H]7C[C@H]8[C@@]9(CC[N@@+]8(CC=C)C/C7=C/CO)c7ccccc7N(/C=C(/[C@@H](C[C@@H]31)/C(=C\CO)C2)[C@H]54)[C@@H]69 (stereo partly drawn)
[1]
  Affinity: 4.7
[2]
  Affinity: 4.7
[3]
  Cooperativity: 1.19
[4]
  Cooperativity: < 0.2
[5]
  Cooperativity: 0.8
[6]
  Cooperativity: 0.8
[7]
  Affinity: 3.5
[8]
  Affinity: < 4
[9]
  Affinity: 6.5
[10]
  Affinity: 6
[11]
  Cooperativity: > 2
[12]
  Cooperativity: < 0.2
[13]
  Affinity: 4.5
[14]
  Affinity: 4.9
[15]
  Cooperativity: 0.8
[16]
  Cooperativity: < 0.2

## O=C1C[C@@H]2OCC=C3C[N+]4(Cc5ccc6ccccc6c5)CC[C@]56c7ccccc7N1[C@H]5[C@H]2[C@H]3C[C@@H]64 (stereo partly drawn)
[1]
  Affinity: 5.9
[2]
  Affinity: < 5.6
[3]
  Cooperativity: 2
[4]
  Cooperativity: 0.8
[5]
  Cooperativity: 2
[6]
  Cooperativity: 0.8
[7]
  Affinity: 6
[8]
  Affinity: < 5.8
[9]
  Affinity: 6.1
[10]
  Affinity: 5.5
[11]
  Cooperativity: > 2
[12]
  Cooperativity: < 0.2
[13]
  Affinity: 5.5
[14]
  Affinity: < 5.3
[15]
  Cooperativity: 2
[16]
  Cooperativity: 0.8

## O=C1C[C@@H]2OCC=C3C[N+]4(Cc5ccc([N+](=O)[O-])cc5)CC[C@]56c7ccccc7N1[C@H]5[C@H]2[C@H]3C[C@@H]64 (stereo partly drawn)
[1]
  Affinity: 5.4
[2]
  Affinity: 5
[3]
  Cooperativity: > 2
[4]
  Cooperativity: < 0.2
[5]
  Cooperativity: 1.19
[6]
  Cooperativity: 0.8
[7]
  Affinity: 4.6
[8]
  Affinity: 4.6
[9]
  Affinity: 5.6
[10]
  Affinity: 4.8
[11]
  Cooperativity: > 2
[12]
  Cooperativity: < 0.2
[13]
  Affinity: 5.3
[14]
  Affinity: < 4.8
[15]
  Cooperativity: > 2
[16]
  Cooperativity: 0.8

## O=C1C[C@@H]2OCC=C3C[N+]4([O-])CC[C@]56c7ccccc7N1[C@H]5[C@H]2[C@H]3C[C@@H]64 (stereo partly drawn)
[1]
  Affinity: 4.1
[2]
  Affinity: < 3.8
[3]
  Cooperativity: 2
[4]
  Cooperativity: 0.8
[5]
  Cooperativity: 2
[6]
  Cooperativity: 0.8
[7]
  Affinity: 3.9
[8]
  Affinity: < 3.9
[9]
  Affinity: 4.4
[10]
  Affinity: < 4.1
[11]
  Cooperativity: > 2
[12]
  Cooperativity: 0.8
[13]
  Affinity: 3.8
[14]
  Affinity: < 3.6
[15]
  Cooperativity: 2
[16]
  Cooperativity: 0.8

## C[N+]12CC[C@@]34c5ccccc5N5C(=O)C[C@@H]6OCC=C(C1)[C@H](C[C@@H]32)[C@@H]6[C@H]54 (stereo partly drawn)
[1]
  Affinity: 4.7
[2]
  Affinity: 4.1
[3]
  Cooperativity: > 2
[4]
  Cooperativity: < 0.2
[5]
  Cooperativity: 2
[6]
  Cooperativity: 0.8
[7]
  Affinity: 4.1
[8]
  Affinity: < 4
[9]
  Affinity: 5.1
[10]
  Affinity: 4.4
[11]
  Cooperativity: > 2
[12]
  Cooperativity: < 0.2
[13]
  Affinity: 4.5
[14]
  Affinity: < 4.1
[15]
  Cooperativity: > 2
[16]
  Cooperativity: 0.8

## C#CC[N+]12CC[C@@]34c5ccccc5N5C(=O)C[C@@H]6OCC=C(C1)[C@H](C[C@@H]32)[C@@H]6[C@H]54 (stereo partly drawn)
[1]
  Affinity: 5
[2]
  Affinity: 4.8
[3]
  Cooperativity: 2
[4]
  Cooperativity: 0.8
[5]
  Cooperativity: 0.8
[6]
  Cooperativity: < 0.2
[7]
  Affinity: 4.5
[8]
  Affinity: 4.7
[9]
  Affinity: 5.4
[10]
  Affinity: 5.2
[11]
  Cooperativity: 2
[12]
  Cooperativity: < 0.2
[13]
  Affinity: 4.7
[14]
  Affinity: 5.2
[15]
  Cooperativity: 0.8
[16]
  Cooperativity: < 0.2

## O=C1C[C@@H]2OCC=C3C[N+]4(Cc5ccc(-c6ccccc6)cc5)CC[C@]56c7ccccc7N1[C@H]5[C@H]2[C@H]3C[C@@H]64 (stereo partly drawn)
[1]
  Affinity: 6.3
[3]
  Cooperativity: 2
[4]
  Cooperativity: 0.8
[5]
  Cooperativity: 1.19
[6]
  Cooperativity: < 0.2
[7]
  Affinity: 5.7
[8]
  Affinity: 5.6
[9]
  Affinity: 5.9
[10]
  Affinity: 5.6
[11]
  Cooperativity: > 2
[12]
  Cooperativity: < 0.2
[13]
  Affinity: 5.3
[14]
  Affinity: 5.7
[15]
  Cooperativity: 0.8
[16]
  Cooperativity: < 0.2

## O=C1C[C@@H]2OCC=C3CN4CC[C@]56c7ccccc7N1[C@H]5[C@H]2[C@H]3C[C@H]46
[1]
  Affinity: 5.2
[2]
  Affinity: 5
[3]
  Cooperativity: 2
[4]
  Cooperativity: 0.8
[9]
  Affinity: 5.3
[10]
  Affinity: 5
[11]
  Cooperativity: > 2
[12]
  Cooperativity: < 0.2
